MC4R ag barr: MC4R agonists recruiting beta-arrestin, primary screen, cell-based, luminescence, agonist arm of biased-ligand search. U2OS MC4R beta-arrestin complementation; percent of melanotan II response, DMSO zero. hit rate 0.98% among 360,000. Melanocortin receptor 4 (Homo sapiens), P32245. activation, % at 8.9 µM;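 active means activation above a per-plate cutoff, the mean activation of sample wells on that plate plus 3 SD, cut at about 8% in these data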
Target sequence (P32245 whole entry, looked up): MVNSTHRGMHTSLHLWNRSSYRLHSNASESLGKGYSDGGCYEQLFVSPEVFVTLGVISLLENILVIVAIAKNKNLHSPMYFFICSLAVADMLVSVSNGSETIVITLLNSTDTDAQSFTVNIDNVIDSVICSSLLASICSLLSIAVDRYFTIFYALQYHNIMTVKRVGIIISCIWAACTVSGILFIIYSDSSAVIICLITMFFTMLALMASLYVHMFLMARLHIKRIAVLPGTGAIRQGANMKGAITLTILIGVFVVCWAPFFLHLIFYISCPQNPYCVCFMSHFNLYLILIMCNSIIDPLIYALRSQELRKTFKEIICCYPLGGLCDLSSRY
ATG4B inhibitor: ATG4B protease inhibitors, primary screen, biochemical, fluorescence, uHTS | Cysteine protease ATG4B (Homo sapiens), Q9Y4P1 | ATG4B cleavage of LC3-PLA2, NBD-HPC fluorescence, 1 h | inhibition, % at 8.33 µM | hit rate 0.51% among 340,000; in the data active means inhibition above about 40%
MPTP inh: mitochondrial permeability transition pore inhibitors, primary screen, biochemical, isolated mouse mitochondria, absorbance; Ca2+ swelling absorbance, 30 min; inhibition, % at 10 µM; hit rate 1.4% among 360,000; AID 602449, 2012;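 active means inhibition of 50% or more, scaled per plate between neutral and stimulator controls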;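 further: 0% = DMSO wells given calcium and 100% = 1 mM EGTA wells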
SMARCA2 activ: SMARCA2 (BRM) function activators, primary screen, cell-based, luminescence, high throughput; MG213 cells, MMTV-luciferase reporter, dexamethasone, overnight; activation, % at 9.1 µM; hit rate 1% among 370,000; AID 652017, 2013; in the data active means activation above about 7.8%;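 further: 0% = vehicle wells and 100% = reference activator wells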
MC4R antag cAMP: MC4R antagonists of cAMP signaling, primary screen, cell-based, TR-FRET, antagonist arm of biased-ligand search; hit rate 0.48% among 360,000; MC4R-expressing cells, MTII-stimulated cAMP, LANCE TR-FRET; inhibition, % at 6.5 µM; AID 540295, 2011;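 active means inhibition above its plate's cutoff, the mean of tested wells on that plate plus 3 SD, cut at about 29% in these data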;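 further: 0% = Melanotan II alone and 100% = Melanotan II plus saturating MCL0020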
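Material: human MC4R-expressing U2OS cells. Probe or stimulus: Melanotan II challenge. Dosing: 6.5 µM single dose. Times: 30-min compound, 1-h challenge, 1-h detection, room temperature. Technique: TR-FRET with Eu-cAMP and labeled anti-cAMP, 671 nm. Replication: singlicate.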
MC4R barr conf: MC4R beta-arrestin agonists, retest, confirmation, cell-based, luminescence, U2OS; shares compounds with MC4R ag barr; U2OS MC4R beta-arrestin recruitment; scaled DMSO 0%, Melanotan II 100%; activation, % at 8.9 µM; hit rate 31% among 2,400;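 active means mean activation across replicates above the hit cutoff set in the earlier primary screen, cut at about 8% in these data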
MOR DOR agonist: agonists of MOR-DOR heterodimerization, counter-screen for MC4R biased agonist project, cell-based, luminescence; shares compounds with MC4R ag barr; U2OS PathHunter beta-arrestin, beta-gal luminescence; percent of deltorphin B response, DMSO zero; activation, % at 9.2 µM; hit rate 5.8% among 2,400; AID 602194, 2012;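 active means mean activation across replicates exceeds the hit threshold derived in the earlier primary screen, cut at about 18% in these data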;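 further: 100% = deltorphin B at 0.9 µM final and 0% = DMSO alone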
* = called active by the depositor. A selection: hits, their analogues and other compounds. The true share with any hit is near 4.1%.

For O=C(NC(c1ccccc1)c1ccsc1)C1CCN(CCOc2ccc(Cl)cc2Cl)CC1 (centres undefined) the results were MC4R ag barr 54.1*, MPTP inh 5.0, SMARCA2 activ -1.9, MC4R antag cAMP -0.7, MC4R barr conf 46.9* and MOR DOR agonist 8.6.
`CCNC(=S)N/N=C/c1cc(Br)cc(Br)c1OC` gave MC4R ag barr 11.6*, ATG4B inhibitor 9.5, MPTP inh 0.4, SMARCA2 activ -1.0, MC4R antag cAMP 23.6, MC4R barr conf 1.7 and MOR DOR agonist 7.7.
`C[C@@H]1COc2cc(F)ccc2S(=O)(=O)N1C` gave SMARCA2 activ -0.7.
For Cc1cccc(OCC(=O)Nc2cccc(-c3nnc(-c4ccccc4)o3)c2)c1C the results were MC4R ag barr 30.2*, ATG4B inhibitor -2.5, MPTP inh 11.5, SMARCA2 activ 3.4, MC4R antag cAMP 6.6, MC4R barr conf 15.1* and MOR DOR agonist 11.9.
Screening COc1cccc(C(=O)NCc2ccc(-c3nc4ccccc4s3)cc2)c1 returned MC4R ag barr 30.0*, ATG4B inhibitor -5.5, MPTP inh 0.8, SMARCA2 activ -1.4, MC4R antag cAMP -0.4, MC4R barr conf 1.9 and MOR DOR agonist 3.6.
`CC1CCC2(CCC(=O)N2CCCOC(=O)NC(C)(C)C)CC1` (centres undefined) gave SMARCA2 activ 1.9.
`Cc1ccc(-c2[nH]ncc2/C=N/n2c(COc3ccccc3C)nc3ccccc3c2=O)cc1` gave MC4R ag barr 18.8*, ATG4B inhibitor 0.4, MPTP inh 5.1, SMARCA2 activ 2.0, MC4R antag cAMP 4.4, MC4R barr conf 3.2 and MOR DOR agonist 5.3.
For S=C(Nc1ccc(Cl)c(Cl)c1)N1CCN(c2ccccn2)CC1 the results were MC4R ag barr 14.9*, ATG4B inhibitor 2.2, MPTP inh 1.4, SMARCA2 activ -1.0, MC4R antag cAMP 26.7, MC4R barr conf 2.0 and MOR DOR agonist 7.0.
Screening CC(=O)Nc1ccc(NC(=O)c2cc(-c3cc(C)cc(C)c3O)n[nH]2)cc1 returned MC4R ag barr 1.8, ATG4B inhibitor -19.1, MPTP inh 1.1, SMARCA2 activ -2.6 and MC4R antag cAMP 18.2.
For CN(C)NC(=S)Nc1cccc(C(F)(F)F)c1 the results were MC4R ag barr -1.7, ATG4B inhibitor -4.2, MPTP inh -1.7, SMARCA2 activ 1.2 and MC4R antag cAMP -3.9.
For O=C(NCCC1=CCCCC1)c1cc(S(=O)(=O)N2CCOCC2)c(Cl)cc1Cl the results were MC4R ag barr 10.1*, ATG4B inhibitor -0.7, MPTP inh -1.9, SMARCA2 activ -0.7, MC4R antag cAMP 5.2, MC4R barr conf 0.1 and MOR DOR agonist 4.7.
O=c1[nH]cnc2c1sc1nc(-c3ccccc3)c3c(c12)CCCC3 was read as MC4R ag barr 0.5, ATG4B inhibitor -1.4, MPTP inh 13.6, SMARCA2 activ -2.6 and MC4R antag cAMP -4.2.
For CCc1nnn2c1Cn1c3ccccc3c(=O)n1[C@@H](C)C2 the results were SMARCA2 activ -0.6.
For NC(Cc1ccc(Cl)cc1)c1csc(Nc2ccc(C(=O)c3ccccc3)cc2)n1 (centres undefined) the results were MC4R ag barr 11.6*, MPTP inh 4.3, SMARCA2 activ -4.9, MC4R antag cAMP -6.8, MC4R barr conf 17.7* and MOR DOR agonist 19.5*.
`COC(=O)c1cc(C)nc2c1c(C)nn2-c1ccccc1` gave MC4R ag barr 2.8, ATG4B inhibitor -0.8, MPTP inh -0.4, SMARCA2 activ -0.5 and MC4R antag cAMP -3.6.
`Cc1nc2cc(NC(=O)Nc3nccs3)ccc2n1C` gave MC4R ag barr -2.9, ATG4B inhibitor -8.2, MPTP inh 0.4, SMARCA2 activ 3.4 and MC4R antag cAMP 0.5.
Screening COc1cccc(CC(=O)O[C@@H]2CCC[C@@]3(C(=O)N(Cc4ccccc4)c4ccccc43)[C@H]2NC(=O)CCc2ccccc2)c1 returned SMARCA2 activ -4.9.
Screening CCOc1cc(S(=O)(=O)Nc2cc(C)cc(C)c2)ccc1Cl returned MC4R ag barr 9.6*, ATG4B inhibitor 11.6, MPTP inh 3.2, SMARCA2 activ -5.6, MC4R antag cAMP -2.4, MC4R barr conf 5.7 and MOR DOR agonist 8.3.
For O=C(c1ccoc1)N1CCN(c2cc(-c3cccnc3)nc3cc(-c4cccc(Cl)c4)nn23)CC1 the results were MC4R ag barr 10.8*, MPTP inh 2.1, SMARCA2 activ -3.8, MC4R antag cAMP 19.8, MC4R barr conf -0.3 and MOR DOR agonist 3.3.
COc1cccc(-c2cnc3c(NC=O)cc(-c4cc(OC)c(OC)c(OC)c4)cn23)c1 was read as MC4R ag barr 28.6*, MPTP inh -0.8, SMARCA2 activ -1.5, MC4R antag cAMP -36.2, MC4R barr conf 26.2* and MOR DOR agonist 3.3.
For FC(F)(F)c1cc(-c2cccs2)nc2cc(-c3cccs3)nn12 the results were MC4R ag barr 25.0*, ATG4B inhibitor -0.2, MPTP inh 1.2, SMARCA2 activ -2.6, MC4R antag cAMP 0.6, MC4R barr conf 2.4 and MOR DOR agonist 4.0.
Screening CCCC[C@H]1C2CC(OC(=O)Nc3ccc(F)cc3)C(C2)[C@H]2CCCCN21 (some centres undefined) returned SMARCA2 activ -2.7.
Screening CCCc1cc(-c2[nH]ncc2-c2ccc(C(=O)OCC)o2)c(O)cc1O returned MC4R ag barr 22.8*, ATG4B inhibitor -34.8, MPTP inh 4.1, SMARCA2 activ -4.2, MC4R antag cAMP 17.1, MC4R barr conf 10.3* and MOR DOR agonist 6.5.
COc1ccccc1C(=O)NC(=S)Nc1ccc(NC(=O)c2ccco2)cc1 was read as MC4R ag barr 11.4*, ATG4B inhibitor -1.4, MPTP inh 0.2, SMARCA2 activ -3.1, MC4R antag cAMP 2.5, MC4R barr conf 3.4 and MOR DOR agonist 4.4.

Bioassay records as filed in PubChem.
